In ChEMBL document CHEMBL3351713, “The identification of perillyl alcohol glycosides with improved antiproliferative activity” (J Med Chem, 2014):
Activity calls are given as the source filed them. The calls are words filed in the database; no cut-off is given here.

Tests used:
[1] = system: A549; test: Cytotoxicity against human A549 cells at 250 uM after 48 hrs by alamar blue assay; assay type: functional; details: A549, 48 h
Procedure, shortened: (§1)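 Single 250 µM concentration. Cells seeded at 3 × 10^3/well in F-12K with 10% FBS and 2 mM L-glutamine, then adhered overnight. Exposure was 48 h at 37 °C, 5% CO2, alongside 0.5% DMSO vehicle and 1.5 mM H2O2 controls. Viability was measured by resazurin reduction (0.25 mg/mL stock, 3 h) with fluorescence read at […], em 590 nm.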

[2] = Cytotoxicity against human PC3 cells at 250 uM after 48 hrs by alamar blue assay; assay type: functional; details: PC-3, 48 h; procedure, shortened: as §1
[3] = Cytotoxicity against human PC3 cells after 48 hrs by alamar blue assay; assay type: functional, cell-based; details: PC-3, 48 h
Procedure, shortened: (§2)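 Cells seeded at 3 × 10^3/well in F-12K with 10% FBS, 2 mM L-glutamine and penicillin/streptomycin, then left to adhere overnight. Medium was replaced with nine 2- or 3-fold dilutions, with 0.5% DMSO vehicle and 1.5 mM H2O2 controls. Incubation was 48 h at 37 °C, 5% CO2. Resazurin (0.25 mg/mL stock) was added for 3 h and fluorescence read ([…], em 590 nm). IC50 came from a nonlinear dose-response fit; mean ± SD, triplicates, three independent experiments.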

[4] = system: A549; test: Cytotoxicity against human A549 cells after 48 hrs by alamar blue assay; assay type: functional, cell-based; details: A549, 48 h; procedure, shortened: as §2
[5] = target: Eukaryotic translation initiation factor 4E-binding protein 1 (Homo sapiens) (UniProt Q13541); test: Induction of 4E-BP1 phosphorylation at Thr70 in human A549 cells at 500 uM after 6 hrs by Western blotting analysis; assay type: cell-based
Procedure, shortened: (§3)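 A549 cells were exposed to 250 and 500 µM for 6 h, harvested and lysed. Equal total protein was loaded for SDS-PAGE and immunoblot. Probes were p-4E-BP1 (T37/46, S65, T70), p-S6 (S235/236), eIF4E and cleaved PARP, detected by chemiluminescence.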

[6] = target: Eukaryotic translation initiation factor 4E-binding protein 1 (Homo sapiens) (UniProt Q13541); test: Induction of 4E-BP1 phosphorylation at Ser65 in human A549 cells at 250 uM after 6 hrs by Western blotting analysis; assay type: cell-based; procedure, shortened: as §3
[7] = target: Eukaryotic translation initiation factor 4E-binding protein 1 (Homo sapiens) (UniProt Q13541); test: Induction of 4E-BP1 phosphorylation at Thr70 in human A549 cells at 250 uM after 6 hrs by Western blotting analysis; assay type: cell-based; procedure, shortened: as §3
[8] = target: Eukaryotic translation initiation factor 4E-binding protein 1 (Homo sapiens) (UniProt Q13541); test: Induction of 4E-BP1 phosphorylation at Thr37/46 in human A549 cells at 250 uM after 6 hrs by Western blotting analysis; assay type: cell-based; procedure, shortened: as §3
[9] = target: Eukaryotic translation initiation factor 4E-binding protein 1 (Homo sapiens) (UniProt Q13541); test: Induction of 4E-BP1 phosphorylation at Ser65 in human A549 cells at 500 uM after 6 hrs by Western blotting analysis; assay type: cell-based; procedure, shortened: as §3
[10] = target: Eukaryotic translation initiation factor 4E-binding protein 1 (Homo sapiens) (UniProt Q13541); test: Induction of 4E-BP1 phosphorylation at Thr37/46 in human A549 cells at 500 uM after 6 hrs by Western blotting analysis; assay type: cell-based; procedure, shortened: as §3
[11] = target: Small ribosomal subunit protein eS6 (Homo sapiens) (UniProt P62753); test: Inhibition of S6 ribosomal protein phosphorylation in human A549 cells at 250 to 500 uM after 6 hrs by Western blotting analysis; assay type: cell-based; procedure, shortened: as §3
[12] = system: A549; test: Increase in PARP cleavage in human A549 cells at 250 to 500 uM after 6 hrs by Western blotting analysis; assay type: cell-based; procedure, shortened: as §3

Chain of Eukaryotic translation initiation factor 4E-binding protein 1 (Homo sapiens) (Q13541 whole entry): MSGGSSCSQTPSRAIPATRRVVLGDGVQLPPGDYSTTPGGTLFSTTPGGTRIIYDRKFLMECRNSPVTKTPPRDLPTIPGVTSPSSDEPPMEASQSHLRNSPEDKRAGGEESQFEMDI

Structure (SMILES)	inhibition at 250 µM [1]	inhibition at 250 µM [2]	IC50 [3]	IC50 [4]	Activity [5]	Activity [6]	Activity [7]	Activity [8]	Activity [9]	Activity [10]	inhibition [11]	Activity [12]
C=C(C)[C@@H]1CC=C(/C=N/OC)CC1	> 40%	> 40%										
C=C(C)[C@@H]1CC=C(CN(OC)C2O[C@@H](CO)[C@H](N=[N+]=[N-])[C@@H](O)[C@@H]2O)CC1 (stereo not given in full)	> 40%	> 40%	263 µM	451 µM								
C=C(C)[C@@H]1CC=C(CN(OC)C2O[C@H](CO)[C@@H](O)[C@H](O)[C@H]2N=[N+]=[N-])CC1 (stereo not given in full)	> 40%	> 40%	176 µM	221 µM								
C=C(C)[C@@H]1CC=C(CO)CC1 [PERILLYL ALCOHOL]			380 µM	350 µM	inactive	inactive	inactive	inactive	inactive	inactive	inactive	
C=CCOC(=O)N[C@H]1C(N(CC2=CC[C@@H](C(=C)C)CC2)OC)O[C@H](CO)[C@@H](O)[C@@H]1O (stereo not given in full)	> 40%	> 40%	826 µM	114 µM								
C=C(C)[C@@H]1CC=C(CN(OC)C2O[C@H](CN=[N+]=[N-])[C@@H](N=[N+]=[N-])[C@H](O)[C@H]2O)CC1 (stereo not given in full)	> 40%	> 40%	57 µM	44 µM	Active	Active	Active	Active	Active	Active	Active	Active
C=C(C)[C@@H]1CC=C(CN(OC)C2OC[C@@H](O)[C@H](O)[C@H]2O)CC1 (stereo not given in full)	> 40%	> 40%	152 µM	202 µM								
C=C(C)[C@@H]1CC=C(CN(OC)C2OC[C@@H](N=[N+]=[N-])[C@H](O)[C@H]2O)CC1 (stereo not given in full)	> 40%	> 40%	170 µM	76 µM								
C=C(C)[C@@H]1CC=C(CN(OC)C2O[C@H](CO)[C@@H](N=[N+]=[N-])[C@H](O)[C@H]2O)CC1 (stereo not given in full)	> 40%	> 40%	22 µM	4 µM								
C=C(C)[C@@H]1CC=C(CN(OC)[C@@H]2O[C@H](CO)[C@@H](O)[C@H](O)[C@H]2NC(=O)N(C)N=O)CC1	> 40%	> 40%	232 µM	185 µM								
C=C(C)[C@@H]1CC=C(CN(OC)C2O[C@H](CN=[N+]=[N-])[C@@H](O)[C@H](O)[C@H]2O)CC1 (stereo not given in full)	> 40%	> 40%	182 µM	163 µM								
C=C(C)[C@@H]1CC=C(CN(OC)C2O[C@H](CO)[C@@H](O)[C@H](NC(=O)CCCCCCCCC)[C@H]2O)CC1 (stereo not given in full)	> 40%	> 40%	19 µM	14 µM	Active	Active	Active	Active	Active	Active	Active	Active
C=C(C)[C@@H]1CC=C(CN(OC)C2O[C@H](CNC(=O)CCCCCCCCC)[C@@H](O)[C@H](O)[C@H]2O)CC1 (stereo not given in full)	> 40%	> 40%	30 µM	14 µM								
C=CCOC(=O)NC[C@H]1OC(N(CC2=CC[C@@H](C(=C)C)CC2)OC)[C@H](O)[C@@H](O)[C@@H]1O (stereo not given in full)	> 40%	> 40%	232 µM	140 µM								
